Compound activity: PubChem, several laboratories
SIRT5 block: sirtuin-5 (human) deacylase inhibition; Purified SirT5, succinyl-peptide AMC, trypsin-coupled fluorescence; AID 652115; hit rate 1.1% among 330,000; inhibition, % at 15 µM; in the data active = inhibition above about 15%
Target sequence (Q9NXA8 whole entry, looked up): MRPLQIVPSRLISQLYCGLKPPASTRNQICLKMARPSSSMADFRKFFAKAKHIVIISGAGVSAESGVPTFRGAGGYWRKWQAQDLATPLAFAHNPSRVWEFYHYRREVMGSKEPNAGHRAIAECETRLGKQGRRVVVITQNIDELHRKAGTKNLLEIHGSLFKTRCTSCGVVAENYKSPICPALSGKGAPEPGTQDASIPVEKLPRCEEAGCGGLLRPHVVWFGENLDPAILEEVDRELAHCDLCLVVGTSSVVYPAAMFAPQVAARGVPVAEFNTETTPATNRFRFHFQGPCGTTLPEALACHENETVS
PKA-R2B activ: activates the human PKA-R2B holoenzyme complex. activation, % at 11.4 µM. P22694+P31323. AID 504700. PKA-R2B holoenzyme dissociation, Cy5-IP20 fluorescence polarization; R2B truncated from residue 108, S112A mutant; 0% DMSO only, 100% 113 µM cGMP. hit rate 0.079% among 340,000;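 active = activation above a cutoff set at the mean over all compounds plus 3 SD, cut at about 18% in these data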;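 note: higher means more holoenzyme dissociation and a rise in polarization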
PKA-R1A act: activates the PKA-R1A holoenzyme complex; PKA-R1A dissociation, Cy5-IP20 fluorescence polarization; scaled: DMSO 0%, 113 µM cGMP 100%; activation, % at 11.4 µM; hit rate 0.083% among 340,000;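 active = percent activation above the mean of all tested compounds plus 3 SD, cut at about 19% in these data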;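 note: higher means more PKAc released from R1A so a rise in polarization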
S100A4 MyoIIA: blocks human S100A4 binding to myosin IIA peptide; P26447; S100A4/TAMRA-MyoIIA peptide fluorescence polarization; inhibition, % at 10.7 µM; hit rate 0.14% among 360,000; AID 652163;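 active = mean inhibition of at least 70% across replicates, with every replicate also reaching that level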
Target sequence (P26447 whole entry, looked up): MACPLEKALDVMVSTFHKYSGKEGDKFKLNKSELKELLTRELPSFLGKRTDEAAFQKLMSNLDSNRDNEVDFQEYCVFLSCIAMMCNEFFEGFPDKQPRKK
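Material: S100A4 monomer (human). Medium: Calcium-containing HEPES buffer, pH 7.2. Probe or stimulus: labelled myosin peptide probe, 5 nM. Compound dosing: one concentration per compound. Timing: polarization read 5 min after assay mix addition, stable 5–60 min. Benchmarks: DMSO as neutral control, TFP as positive control.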
CRFR2-BP antag: blocks CRF-induced signaling of the CRF-BP/CRF-R2 complex | HEK293 CRF-R2/CRF-BP, CRF-induced calcium fluorescence | inhibition, % at 11.8 µM | hit rate 0.59% among 350,000 | AID 588475;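 active = inhibition of the ligand-induced calcium signal above about 50% at the single tested concentration, limit read from the data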
* = called active by the depositor. Most compounds without a hit are left out; they make up all but 1.5% or so of the library.

CC(C)(C)OC(=O)C[C@@H]1C/C=C\C[C@H](CC(=O)N[C@H](CO)Cc2ccccc2)C(=O)N[C@H](Cc2ccccc2)COC1=O was read as PKA-R2B activ -1, PKA-R1A act 5, S100A4 MyoIIA -1 and CRFR2-BP antag 4.
O=C(c1ccccc1F)N1CC(=O)N2[C@@H](CO)[C@H](c3ccc(C#Cc4ccccc4)cc3)[C@@H]2C1 was read as SIRT5 block 2 and S100A4 MyoIIA 79*.
Screening CN(C)Cc1cn(CC[C@H]2CC[C@H](NS(=O)(=O)c3ccccc3)[C@H](CO)O2)nn1 returned SIRT5 block 33* and S100A4 MyoIIA 7.
O=C(NCc1cccnc1)c1ccc(Cn2c(=S)[nH]c3ccc(Br)cc3c2=O)cc1 was read as SIRT5 block 16*, PKA-R2B activ 6, PKA-R1A act -8, S100A4 MyoIIA -3 and CRFR2-BP antag -13.
Screening CO[C@@H]1CN(C)C(=O)c2ccc(NC(C)=O)cc2OC[C@@H](C)N(C(=O)c2ccccc2)C[C@@H]1C returned SIRT5 block 8 and S100A4 MyoIIA -15.
For COC(=O)N/N=C(\C)c1cccs1 the results were SIRT5 block 1, PKA-R2B activ -2, PKA-R1A act -4, S100A4 MyoIIA 0 and CRFR2-BP antag 112*.
COCC(=O)Nc1ccc2c(c1)OC[C@@H](C)N(C(=O)CC1CC1)C[C@@H](C)[C@H](OC)CN(C)C2=O was read as S100A4 MyoIIA -1.
Screening C[C@H]1CN([C@@H](C)CO)C(=O)CCCn2nncc2CO[C@H]1CN(C)Cc1cccnc1 returned SIRT5 block -1 and S100A4 MyoIIA -1.
O=C(C[C@H]1CC[C@@H](NC(=O)c2ccc3c(c2)OCO3)[C@@H](CO)O1)NCc1ccc(Cl)cc1 was read as SIRT5 block -1 and S100A4 MyoIIA 11.
Screening CCN(CC)C(=O)[C@H]1C[C@H](CC(=O)NCc2cccc(C(F)(F)F)c2)C(=O)N2CCc3c([nH]c4cc(CCC(=O)N(C)C)ccc34)[C@]12C returned SIRT5 block -6, PKA-R2B activ -5, PKA-R1A act 0, S100A4 MyoIIA 0 and CRFR2-BP antag -5.
CC(=O)N1CCN(CC(=O)Nc2ccccc2Sc2ccc(Cl)cc2)CC1 was read as SIRT5 block -2, PKA-R2B activ -21, PKA-R1A act -7, S100A4 MyoIIA -6 and CRFR2-BP antag -3.
For O=S(=O)(c1ccc(F)cc1)N1CCCCN2[C@H](CO)[C@H](c3ccc(-c4ccccc4F)cc3)[C@@H]2C1 the results were SIRT5 block 20* and S100A4 MyoIIA -10.
`COc1cccc(-c2cc(C(=O)NC3CCCC3)c3ccccc3n2)c1` gave SIRT5 block 6, S100A4 MyoIIA -4 and CRFR2-BP antag 5.
For COc1ccc(S(=O)(=O)Nc2cccc3c2O[C@@H](CN(C)S(=O)(=O)c2c(C)noc2C)[C@H](C)CN([C@H](C)CO)C3=O)cc1 the results were SIRT5 block 102* and S100A4 MyoIIA 0.
CN(CC(=O)Nc1ccc(Cl)c(C(F)(F)F)c1)C(=O)c1cc(=O)c2ccccc2o1 was read as SIRT5 block 22*, PKA-R2B activ 0, PKA-R1A act -2, S100A4 MyoIIA 6 and CRFR2-BP antag -9.
N#Cc1cc2nc(O)c(O)nc2cc1[N+](=O)[O-] was read as SIRT5 block 3, PKA-R2B activ 8, PKA-R1A act -5, S100A4 MyoIIA 12 and CRFR2-BP antag -1.
Screening C[C@H]1CCCCO[C@H](CN(C)C(=O)Nc2cccc3ccccc23)[C@@H](C)CN([C@@H](C)CO)C(=O)c2cc(NS(=O)(=O)c3ccc(F)cc3)ccc2O1 returned SIRT5 block 17* and S100A4 MyoIIA -3.
`COc1ccc(C2C(C(=O)c3ccco3)=C(O)C(=O)N2c2nnc(C)s2)cc1` (stereo not drawn) gave SIRT5 block -2, PKA-R2B activ -3, PKA-R1A act -2, S100A4 MyoIIA -6 and CRFR2-BP antag 14.
